Measured values taken from article PMC3313018 (Cancer Chemotherapy and Pharmacology, 2011).
“Also recorded” adds a separate entry of the source. Like-named read-outs stand apart in the source and are kept apart here. Marks after values point to notes of the source that are not given here.

Columns and labels:
[1] = system: metastatic or locally advanced solid tumors; assay: Antitumor activity by RECIST version 1.0; format: in vivo, Japanese patients
Outline: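 Exploratory tumour assessment by RECIST v1.0 in refractory metastatic or locally advanced solid tumours. Oral 20 or 40 mg: single dose Day 1, washout ≥6 days, then once daily 5 days on/2 days off on Days 8–28 as inpatients. Later 21-day cycles at 5 days a week until progression or unacceptable toxicity.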

[2] = system: non-Japanese patients with refractory or advanced solid cancer; settings: cited from earlier work; for Maximum tolerated dose (MTD): non-Japanese patients ref 10–13
sarcoma = settings: Phase III sarcoma maintenance study, P = 0.0001, stratified log-rank ref 24; cited from earlier work
mTOR = settings: in vitro ref 8; cited from earlier work
human tumor cell lines = settings: in vitro ref 8; cited from earlier work
[3] = Whole blood and plasma pharmacokinetics; format: in vivo, Japanese patients
Outline: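 Cycle 1, oral 20 or 40 mg. Whole blood and plasma sampled predose and 0.5–168 h after the Day 1 dose, predose on Days 15, 18, 22 and 23, and predose to 24 h on Day 26; assayed by HPLC-MS/MS. Tmax, Cmax and Ctrough taken by inspection. […] Accumulation (Day 26/Day 1) from a linear mixed effects model on ln values.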

[4] = system: Japanese patients with advanced solid tumors; assay: Phase I safety and tolerability: DLTs and adverse events; format: in vivo; settings: for DLTs / n/N, No. of patients with DLT/No. of patients at the dose level: Cycle 1
Outline: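 Open-label, single-centre 3+3 escalation, 20 then 40 mg orally (single dose Day 1, then daily 5 days/week from Day 8). DLT window was the first 28-day cycle, counting drug-related Grade 4 neutropenia >5 days, febrile (>38.5°C) Grade 3–4 neutropenia, Grade 4 thrombocytopenia, and Grade 3–4 non-haematologic toxicity with exceptions. Adverse events graded by CTCAE v3.0 over all cycles. Dose intensity <75% excluded from DLT evaluation.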

[5] = system: patients with advanced renal cell carcinoma; settings: cited from earlier work
[6] = All patients (n = 13), all cycles
[7] = all patients (n = 13), all cycles

## CO[C@H]1C[C@@H]2CC[C@@H](C)[C@@](O)(O2)C(=O)C(=O)N2CCCC[C@H]2C(=O)O[C@H]([C@H](C)C[C@@H]2CC[C@@H](OP(C)(C)=O)[C@H](OC)C2)CC(=O)[C@H](C)/C=C(\C)[C@@H](O)[C@@H](OC)C(=O)[C@H](C)C[C@H](C)/C=C/C=C/C=C/1C [ridaforolimus, Ridaforolimus]
[1]; 13 patients, NSCLC and angiosarcoma
  Number of patients achieving a partial response: Two patients
[1]; 13 patients, one thymic cancer, four soft tissue sarcomas
  Number of patients with stable disease for ≥16 weeks: five patients
[1]; Patient 1, Osteosarcoma, 20 mg
  Duration of stable disease: 3.7 weeks
[1]; Patient 3, Thymic cancer, 20 mg
  Duration of stable disease: 16.3 weeks
[1]; Patient 5, Liposarcoma, 20 mg
  Duration of stable disease: 16.1 weeks
[1]; Patient 6, NSCLC (adenocarcinoma), 20 mg
  Duration of stable disease: 4.0 weeks
[1]; Patient 7, NSCLC (adenocarcinoma), 20 mg
  Duration of stable disease: 4.0 weeks
[1]; Patient 8, Osteosarcoma, 40 mg
  Duration of stable disease: 4.0 weeks
[1]; Patient 9, Liposarcoma, 40 mg
  Duration of stable disease: 17.3 weeks
[1]; Patient 10, Leiomyosarcoma, 40 mg
  Duration of stable disease: 16.3 weeks
[1]; Patient 11, Leiomyosarcoma, 40 mg
  Duration of stable disease: 17.1 weeks
[1]; Patient 13, Day 28, baseline 42 mm
  Longest tumor diameter on CT: 21 mm
[1]; both patients with partial response
  Time until the response: 28 days
[2]; 40 mg daily, five times a week, non-Japanese patients ref 17
  DLTs: stomatitis and fatigue
[2]; daily regimen
  Maximum tolerated dose (MTD): 10 mg
[2]; once daily, five-times-a-week regimen
  Maximum tolerated dose (MTD): 40 mg
sarcoma
  Hazard ratio for progression-free survival vs placebo: 0.72
mTOR
  Effect on mTOR activity, in words: inhibited mTOR activity
Human tumor cell lines
  Antiproliferative activity, in words: antiproliferative activity against a broad range of human tumor cell lines
[3]; Day 1, after administration of 20 mg
  Time whole blood concentration was below the quantitation limit (<0.2 ng/mL): 2 to 4 h
[3]; Day 1, after administration of 40 mg
  Time whole blood concentration was below the quantitation limit (<0.2 ng/mL): 1 to 2 h
[3]; once daily, 5 days a week
  Time for mean whole blood C trough to reach steady state: about 1 week
[3]; plasma vs whole blood concentration
  Blood-to-plasma ratio, in words: high blood-to-plasma ratio
[3]; whole blood
  Accumulation from Day 1 to Day 26 (AUC0–24 h, C max, C trough), in words: moderate accumulation
[3]; whole blood, 20 mg
  Accumulation ratio (Day 26/Day 1) AUC0–24 h, geometric mean ratio (90% confidence interval): 1.51 (1.14, 2.01)
  Accumulation ratio (Day 26/Day 1) C max, geometric mean ratio (90% confidence interval): 1.37 (0.959, 1.97)
  Accumulation ratio (Day 26/Day 1) C trough, geometric mean ratio (90% confidence interval): 2.02 (1.61, 2.52)
[3]; whole blood, 40 mg
  Accumulation ratio (Day 26/Day 1) AUC0–24 h, geometric mean ratio (90% confidence interval): 1.44 (1.05, 1.99)
  Accumulation ratio (Day 26/Day 1) C max, geometric mean ratio (90% confidence interval): 1.01 (0.674, 1.50)
  Accumulation ratio (Day 26/Day 1) C trough, geometric mean ratio (90% confidence interval): 1.76 (1.37, 2.25)
[3]; whole blood, Day 1, 20 and 40 mg
  Lag time for systemic absorption: 1 to 4 h
[3]; whole blood, Days 1 and 26
  Time at which C max was reached: approximately 4 h
[4]; 20 mg (n = 7), all cycles
  Anorexia, drug-related adverse event, Grades 1–2, no. of patients: 2
  Constipation, drug-related adverse event, Grades 1–2, no. of patients: 3
  Fatigue, drug-related adverse event, Grades 1–2, no. of patients: 1
  Hypercholesterolemia, drug-related adverse event, Grades 1–2, no. of patients: 3
  Hyperglycemia, drug-related adverse event, Grades 1–2, no. of patients: 2
  Hypertriglyceridemia, drug-related adverse event, Grades 1–2, no. of patients: 5
  Hypoalbuminemia, drug-related adverse event, Grades 1–2, no. of patients: 2
  Interstitial pneumonitis, drug-related adverse event, Grades 1–2, no. of patients: 1
  Interstitial pneumonitis, drug-related adverse event, Grades 3–4, no. of patients: 0
  Leukopenia, drug-related adverse event, Grades 1–2, no. of patients: 1
  Leukopenia, drug-related adverse event, Grades 3–4, no. of patients: 1
  Neutropenia, drug-related adverse event, Grades 1–2, no. of patients: 1
  Neutropenia, drug-related adverse event, Grades 3–4, no. of patients: 2
  Proteinuria, drug-related adverse event, Grades 1–2, no. of patients: 3
  Stomatitis, drug-related adverse event, Grades 3–4, no. of patients: 1
  Thrombocytopenia, drug-related adverse event, Grades 1–2, no. of patients: 2
[4]; 40 mg (n = 6), all cycles
  Anemia, drug-related adverse event, Grades 1–2, no. of patients: 3
  Anemia, drug-related adverse event, Grades 3–4, no. of patients: 3
  Anorexia, drug-related adverse event, Grades 1–2, no. of patients: 2
  Anorexia, drug-related adverse event, Grades 3–4, no. of patients: 1
  Constipation, drug-related adverse event, Grades 1–2, no. of patients: 1
  Fatigue, drug-related adverse event, Grades 1–2, no. of patients: 3
  Hypercholesterolemia, drug-related adverse event, Grades 1–2, no. of patients: 3
  Hyperglycemia, drug-related adverse event, Grades 1–2, no. of patients: 2
  Hyperglycemia, drug-related adverse event, Grades 3–4, no. of patients: 1
  Hypertriglyceridemia, drug-related adverse event, Grades 1–2, no. of patients: 4
  Hypoalbuminemia, drug-related adverse event, Grades 1–2, no. of patients: 3
  Interstitial pneumonitis, drug-related adverse event, Grades 1–2, no. of patients: 3
  Interstitial pneumonitis, drug-related adverse event, Grades 3–4, no. of patients: 0
  Leukopenia, drug-related adverse event, Grades 1–2, no. of patients: 2
  Loss of body weight, drug-related adverse event, Grades 1–2, no. of patients: 4
  Neutropenia, drug-related adverse event, Grades 1–2, no. of patients: 1
  Proteinuria, drug-related adverse event, Grades 1–2, no. of patients: 3
  Rash, drug-related adverse event, Grades 1–2, no. of patients: 2
  Rash, drug-related adverse event, Grades 3–4, no. of patients: 1
  Stomatitis, drug-related adverse event, Grades 1–2, no. of patients: 6
  Thrombocytopenia, drug-related adverse event, Grades 1–2, no. of patients: 3
[4]; 13 patients
  Median time until the onset of stomatitis: 11 days
  Number of patients who discontinued treatment because of adverse events: Six patients
[4]; 13 patients enrolled
  Number of patients with stomatitis: 13
[4]; 13 patients, 20 and 40 mg
  Number of patients with grade 1 drug-induced interstitial pneumonitis: Four patients
[4]; 20 and 40 mg, first cycle
  Number of patients with dose-limiting toxicities: Two patients
[4]; [6]
  Anemia, drug-related adverse event, Grades 3–4, no. of patients: 4
  Anorexia, drug-related adverse event, Grades 1–2, no. of patients: 4
  Anorexia, drug-related adverse event, Grades 3–4, no. of patients: 1
  Constipation, drug-related adverse event, Grades 1–2, no. of patients: 4
  Fatigue, drug-related adverse event, Grades 1–2, no. of patients: 4
  Hypercholesterolemia, drug-related adverse event, Grades 1–2, no. of patients: 6
  Hyperglycemia, drug-related adverse event, Grades 1–2, no. of patients: 4
  Hyperglycemia, drug-related adverse event, Grades 3–4, no. of patients: 1
  Hypertriglyceridemia, drug-related adverse event, Grades 1–2, no. of patients: 9
  Hypoalbuminemia, drug-related adverse event, Grades 1–2, no. of patients: 5
  Interstitial pneumonitis, drug-related adverse event, Grades 1–2, no. of patients: 4
  Interstitial pneumonitis, drug-related adverse event, Grades 3–4, no. of patients: 0
  Leukopenia, drug-related adverse event, Grades 1–2, no. of patients: 3
  Leukopenia, drug-related adverse event, Grades 3–4, no. of patients: 1
  Loss of body weight, drug-related adverse event, Grades 1–2, no. of patients: 4
  Neutropenia, drug-related adverse event, Grades 1–2, no. of patients: 2
  Neutropenia, drug-related adverse event, Grades 3–4, no. of patients: 2
  Proteinuria, drug-related adverse event, Grades 1–2, no. of patients: 6
  Rash, drug-related adverse event, Grades 3–4, no. of patients: 1
  Stomatitis, drug-related adverse event, Grades 3–4, no. of patients: 1
  Thrombocytopenia, drug-related adverse event, Grades 1–2, no. of patients: 5
[4]; Grade 3 anorexia, 40 mg
  Time to onset of DLT: 23 days
[4]; Grade 3 stomatitis, 20 mg
  Time to onset of DLT: 8 days
[4]; Grade 3 vomiting, 40 mg
  Time to onset of DLT: 23 days
[4]; Level 1, 20 mg
  DLTs: Grade 3 stomatitis
  n/N, No. of patients with DLT/No. of patients at the dose level: 1/6^b
[4]; Level 2, 40 mg
  DLTs: Grade 3 anorexia; also recorded: Grade 3 vomiting
  n/N, No. of patients with DLT/No. of patients at the dose level: 1/6
[4]; [7]
  Incidence of hypercholesterolemia related to treatment: 46.2%
  Incidence of hypertriglyceridemia related to treatment: 69.2%
  Incidence of leucopenia: 30.8%
  Incidence of neutropenia: 30.8%
  Incidence of proteinuria related to treatment: 46.2%
  Incidence of skin rash related to treatment: 61.5%
  Incidence of stomatitis related to treatment: 100%
  Incidence of thrombocytopenia: 38.5%
[4]; dose level 2 (40 mg)
  Patients requiring a dose reduction: None
[4]; eight patients with other cancer types
  Interstitial pneumonitis among patients with other cancer types: three cases occurred among eight patients
[4]; five patients with NSCLC
  Interstitial pneumonitis among NSCLC patients: one of these five NSCLC patients
[4]; four patients
  Time of occurrence of interstitial pneumonitis after the start of treatment: 2–5 months
[4]; oral, once daily 5 days a week
  Tolerability, in words: well tolerated up to a dose of 40 mg

## CO[C@H]1C[C@@H]2CC[C@@H](C)[C@@](O)(O2)C(=O)C(=O)N2CCCC[C@H]2C(=O)O[C@H]([C@H](C)C[C@@H]2CC[C@@H](OCCO)[C@H](OC)C2)CC(=O)[C@H](C)/C=C(\C)[C@@H](O)[C@@H](OC)C(=O)[C@H](C)C[C@H](C)/C=C/C=C/C=C/1C [everolimus]
[5]; Japanese patients with advanced renal cell carcinoma ref 18
  Incidence of pneumonitis: 27%
[5]; patients with renal cell carcinoma overall ref 18
  Incidence of pneumonitis, overall rate: 11%
